Bioassay records deposited in PubChem BioAssay by Johns Hopkins Ion Channel Center.
MrgX1 ag = agonists of human MrgX1 receptor | Q96LB2 | MrgX1-HEK293 cells, Fluo-4 calcium fluorescence, agonist mode; active compounds read high | B-score at 10 µM | 310,000 tested, 0.44% active | AID 588627;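 active = calcium response B-score plate-corrected fluorescence ratio at least 3 library SD, with starting fluorescence B-score inside 5 SD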
Target sequence (Q96LB2 whole entry, looked up): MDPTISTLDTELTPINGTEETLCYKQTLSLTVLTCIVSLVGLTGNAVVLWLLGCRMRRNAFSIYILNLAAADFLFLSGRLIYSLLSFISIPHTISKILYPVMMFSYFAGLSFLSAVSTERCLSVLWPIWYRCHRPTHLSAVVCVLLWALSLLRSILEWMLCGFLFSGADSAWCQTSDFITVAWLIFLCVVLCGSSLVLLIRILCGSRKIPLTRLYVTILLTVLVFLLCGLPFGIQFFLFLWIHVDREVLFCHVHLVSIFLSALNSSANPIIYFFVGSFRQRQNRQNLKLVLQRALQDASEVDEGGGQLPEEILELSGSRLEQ
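Test system: Stable human MrgX1 HEK293 cell line | Schedule: Overnight plating before 1 h dye loading | Read-out basis: Baseline-normalised fluorescence change ratio, B-scored | Detection: Kinetic calcium dye fluorescence, Fluo-4 NW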
MrgX1 allo act = allosterically activates human MrgX1 receptor signaling. Q96LB2. MrgX1-HEK293, Fluo-4 calcium flux, FDSS; active compounds read high. B-score at 10 µM. 310,000 tested, 0.63% active;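 active = plate-corrected calcium response at least 3 library SD above typical, normal starting fluorescence, not activating the receptor alone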;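 also: compound read alongside a low EC10 to EC30 dose of BAM8-22 agonist; peak minus trough fluorescence over baseline measured at the second addition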
RGS4 inh = inhibitors of human RGS4. P49798. HEK293 M3R/RGS4 inducible, Fluo-4 calcium flux; active compounds read high; triggered by carbachol at its EC20. B-score at 10 µM. 310,000 tested, 0.45% active;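 active = B-score, a plate-corrected calcium signal, over three deviations above library mean, with baseline fluorescence within five deviations of library mean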;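 also: RGS4 expression induced by doxycycline in cells with stable M3 receptor; B-score is computed from the integrated fluorescence ratio over baseline after carbachol; higher B-score means a larger calcium signal and so more RGS4 inhibition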
Target sequence (P49798 whole entry, looked up): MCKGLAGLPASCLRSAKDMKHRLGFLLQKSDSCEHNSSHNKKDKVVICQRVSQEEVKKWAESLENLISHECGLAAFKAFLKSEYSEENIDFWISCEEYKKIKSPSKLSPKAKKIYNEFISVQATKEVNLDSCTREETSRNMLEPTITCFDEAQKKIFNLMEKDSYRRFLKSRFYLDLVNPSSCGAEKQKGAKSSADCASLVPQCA
MrgX1 antag = human MrgX1 receptor antagonism, primary screen. 310,000 tested, 1.3% active. AID 588676. B-score at 10 µM. Q96LB2. MRGX1-HEK293 calcium flux, Fluo-4, BAM8-22 antagonism; active compounds read low;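 active = calcium-response B-score plate-corrected more than 3 library SD below zero, starting fluorescence within 5 deviations, no agonist response on first addition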;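 also: peak minus trough fluorescence over baseline after final BAM8-22 challenge near maximal dose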
RGS4 pot = potentiators or activators of RGS4; 310,000 tested, 0.92% active; HEK293 M3R/inducible RGS4, carbachol calcium flux Fluo4; active compounds read low; AID 463111; B-score at 10 µM;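 active = B-score of the integrated calcium signal more than 4 SD below the library mean, with starting fluorescence not abnormally high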;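 also: negative B-score means reduced calcium response which marks RGS4 activation or potentiation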
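Also added: carbachol at ECmax as muscarinic agonist stimulus; Assay system: HEK293 cells with stable M3R and inducible RGS4; Timing: overnight RGS4 induction, 30 min dye load 37 °C, 20 min compound RT; Measured by: Fluo4-AM (2 µM) calcium-flux fluorescence, kinetic read.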
Starred values were filed as active, the others as inactive. An excerpt weighted towards active compounds, which were near 3.5% of everything screened.

For O=Cc1cn(CC(=O)N2CCc3ccccc32)c2ccccc12 the results were MrgX1 ag inactive, MrgX1 allo act inactive, RGS4 inh inactive, MrgX1 antag inactive and RGS4 pot inactive.
`CN1CCN(C(=O)c2cc3sc4ccccc4c3s2)CC1` gave MrgX1 ag inactive, MrgX1 allo act inactive, RGS4 inh inactive, MrgX1 antag inactive and RGS4 pot inactive.
O=C(Nc1cccc(-c2csc(-c3ccccc3)n2)c1)c1cccs1 was read as MrgX1 ag inactive, MrgX1 allo act inactive, RGS4 inh inactive, MrgX1 antag inactive and RGS4 pot -7.1*.
Screening COc1cccc(-c2ccc(NC(=O)C3CCCN(Cc4cnc(C)n4C)C3)cc2)c1 (configuration not stated) returned MrgX1 ag inactive, MrgX1 allo act inactive, RGS4 inh inactive, MrgX1 antag inactive and RGS4 pot -7.1*.
Screening O=S(=O)(/N=C(/Nc1ccccn1)c1ccccc1)c1ccccc1 returned MrgX1 ag inactive, MrgX1 allo act inactive, RGS4 inh inactive, MrgX1 antag inactive and RGS4 pot inactive.
For N#Cc1ccccc1OCC(=O)NCC(c1cccs1)N1CCOCC1 (configuration not stated) the results were MrgX1 ag inactive, MrgX1 allo act inactive, RGS4 inh inactive, MrgX1 antag inactive and RGS4 pot inactive.
Screening Cc1ccc(NC(=O)Cn2nnc3ccccc3c2=O)cc1C returned MrgX1 ag inactive, MrgX1 allo act inactive, RGS4 inh inactive, MrgX1 antag inactive and RGS4 pot inactive.
Screening CSCC[C@H](NC(=O)[C@@H]1Cc2ccccc2CN1)C(=O)NC(C)c1ccccc1 (some centres not stated) returned MrgX1 ag inactive, MrgX1 allo act inactive, RGS4 inh inactive, MrgX1 antag inactive and RGS4 pot inactive.
`COc1ccc(-c2csc3ncnc(N4CCN(c5ccccc5[N+](=O)[O-])CC4)c23)cc1` gave MrgX1 ag inactive, MrgX1 allo act inactive, RGS4 inh inactive, MrgX1 antag inactive and RGS4 pot -7.3*.
For Cc1ccc(S(=O)(=O)NCC(=O)N(CC(=O)NCc2ccco2)Cc2ccccc2)cc1 the results were MrgX1 ag 36*, MrgX1 allo act inactive, RGS4 inh inactive, MrgX1 antag inactive and RGS4 pot inactive.
COc1ccccc1NC(=O)CCC(=O)N(Cc1ccc(OC)c(OC)c1)c1nccs1 was read as MrgX1 ag inactive, MrgX1 allo act inactive, RGS4 inh inactive, MrgX1 antag -7.4* and RGS4 pot inactive.
`O=C(N/N=C/c1ccc(N2CCOCC2)cc1)c1ccccc1OCCOc1ccccc1` gave MrgX1 ag inactive, MrgX1 allo act inactive, RGS4 inh inactive, MrgX1 antag inactive and RGS4 pot -7.1*.
`O=C(C1CCN(Cc2ccc(Cl)cc2)CC1)N1CCN(C(c2ccccc2)c2ccccc2)CC1` gave MrgX1 ag inactive, MrgX1 allo act inactive, RGS4 inh inactive, MrgX1 antag inactive and RGS4 pot -8*.
For Cc1cccc2cc(C(c3nnnn3CC3CCCO3)N3CCc4ccccc4C3)c(=O)[nH]c12 (configuration not stated) the results were MrgX1 ag inactive, MrgX1 allo act inactive and MrgX1 antag -5.1*.
For Cc1cc(=O)[nH]c(N/N=C/c2ccco2)n1 the results were MrgX1 ag inactive, MrgX1 allo act inactive, RGS4 inh inactive, MrgX1 antag inactive and RGS4 pot inactive.
`Cc1c(CCC(=O)NCCCn2ccnc2)c(=O)oc2cc3occ(C(C)(C)C)c3cc12` gave MrgX1 ag inactive, MrgX1 allo act inactive, RGS4 inh inactive, MrgX1 antag inactive and RGS4 pot -7.3*.
`CC(C)(C)n1nnnc1C(c1cccnc1)N1CCN(c2cccc(C(F)(F)F)c2)CC1` (configuration not stated) gave MrgX1 ag inactive, MrgX1 allo act inactive, RGS4 inh inactive, MrgX1 antag inactive and RGS4 pot inactive.
COc1ccc2sc(N(CCCN(C)C)C(=O)c3ccc(S(=O)(=O)N4CCCc5ccccc54)cc3)nc2c1 was read as MrgX1 ag inactive, MrgX1 allo act inactive, RGS4 inh inactive, MrgX1 antag inactive and RGS4 pot -9.5*.
For Brc1ccc(Nc2nc(-c3cccnc3)cs2)cc1 the results were MrgX1 ag inactive, MrgX1 allo act inactive, RGS4 inh inactive, MrgX1 antag inactive and RGS4 pot inactive.
For O=C(c1ccccc1Br)N1N=C(c2ccccc2)CC1c1ccccc1F (configuration not stated) the results were MrgX1 ag inactive, MrgX1 allo act inactive, RGS4 inh inactive, MrgX1 antag inactive and RGS4 pot -8*.
`Cc1ccc(C2Oc3ccccc3C3=C2C(c2cccs2)n2ncnc2N3)cc1` (configuration not stated) gave MrgX1 ag inactive, MrgX1 allo act inactive, RGS4 inh inactive, MrgX1 antag inactive and RGS4 pot -7.3*.
Screening CCCCn1c(=O)nc2n(-c3ccccc3)c3ccccc3cc-2c1=O returned MrgX1 ag inactive, MrgX1 allo act inactive, RGS4 inh inactive, MrgX1 antag inactive and RGS4 pot -9.7*.
Screening C=CC[n+]1c(-c2ccc(OCC)cc2)csc1NNC(=O)Nc1ccccc1 returned MrgX1 ag inactive, MrgX1 allo act inactive, RGS4 inh inactive, MrgX1 antag -6.2* and RGS4 pot inactive.
Screening COC(=O)CC1=C(C(=O)OC)C(c2cccc(OCC(N)=O)c2)C(C#N)=C(N)O1 (configuration not stated) returned MrgX1 ag 34*, MrgX1 allo act inactive, RGS4 inh inactive, MrgX1 antag inactive and RGS4 pot inactive.
For Cc1c(NC(=O)C2(c3ccc(Cl)cc3)CCCC2)c(=O)n(-c2ccccc2)n1C the results were MrgX1 ag inactive, MrgX1 allo act inactive, RGS4 inh inactive, MrgX1 antag inactive and RGS4 pot inactive.
For COc1ccc(CCNC(=O)c2ccccc2SC)cc1 the results were MrgX1 ag inactive, MrgX1 allo act inactive, RGS4 inh inactive, MrgX1 antag inactive and RGS4 pot inactive.
Screening C=CCOc1ccc(/C=C2\SC(=S)N(NS(=O)(=O)c3ccccc3)C2=O)cc1 returned MrgX1 ag inactive, MrgX1 allo act inactive, RGS4 inh inactive, MrgX1 antag inactive and RGS4 pot inactive.
`Cc1ccc(C(=O)c2c(C)oc3c2C(=O)C(=O)c2ccccc2-3)cc1` gave MrgX1 ag inactive, MrgX1 allo act inactive, RGS4 inh inactive, MrgX1 antag inactive and RGS4 pot -7.5*.
For COC(=O)c1nnn(-c2nc(N3CCOCC3)nc(N3CCOCC3)n2)c1C the results were MrgX1 ag inactive, MrgX1 allo act inactive, RGS4 inh inactive, MrgX1 antag inactive and RGS4 pot inactive.
`Cc1ccccc1Nc1nc(-c2cccnc2)nc2ccccc12` gave MrgX1 ag 42*, MrgX1 allo act inactive, RGS4 inh inactive, MrgX1 antag inactive and RGS4 pot -7.2*.
For CCOc1ccc2ncc(C(=O)c3ccc(OC)cc3)c(N3CCN(CC)CC3)c2c1 the results were MrgX1 ag inactive, MrgX1 allo act inactive, RGS4 inh inactive, MrgX1 antag inactive and RGS4 pot inactive.
For NCCCCCc1nnc(SCc2ccc(Cl)c(Cl)c2)o1 the results were MrgX1 ag inactive, MrgX1 allo act inactive, RGS4 inh inactive, MrgX1 antag inactive and RGS4 pot -7.1*.
